Screens as filed in PubChem BioAssay.
Compounds with a hit are over-represented: about 1.6% of the library has one in this group of screens.
PLCg1 inh: PLC-gamma1 (human) inhibition, primary screen | inhibition, % at 12.2 µM | purified PLC-gamma1, fluorogenic substrate, fluorescence | P19174 | actives 0.84% (n = 370,000); in the data active = inhibition above about 9.5%
procasp7 counter: activates human procaspase-7, counter-screen for procaspase-3 activators; recombinant procaspase-7, Ac-DEVD-pNA absorbance 405 nm; D23A/D198A/D206A triple mutant, cannot self-cleave; scale: DMSO 0, 5 µM enzyme 100; actives 0.093% (n = 330,000); AID 463210; P55210; activation, % at 8.5 µM;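 active = percent activation above the screen-wide mean plus 3 SD, cut at about 25% in these data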
Target sequence (P55210 whole entry D23A/D198A/D206A): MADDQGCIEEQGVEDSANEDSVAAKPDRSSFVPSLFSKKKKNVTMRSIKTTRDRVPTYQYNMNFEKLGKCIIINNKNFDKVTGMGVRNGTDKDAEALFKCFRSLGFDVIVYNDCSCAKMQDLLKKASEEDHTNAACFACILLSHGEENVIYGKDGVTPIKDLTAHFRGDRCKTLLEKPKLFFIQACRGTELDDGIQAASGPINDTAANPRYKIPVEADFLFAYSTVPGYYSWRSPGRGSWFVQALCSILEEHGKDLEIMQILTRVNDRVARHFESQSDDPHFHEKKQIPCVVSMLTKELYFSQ
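buffer or medium = Zinc-free HEPES/NaCl buffer, pH 7.4 | material = Procaspase-7 triple mutant (PC-7 D3A) | input = 2 µM procaspase-7 mutant as dispensed | signal = Epi-absorbance of released pNA at 405 nm, two timepoints | timing = 1 h preincubation, 2 h reaction | replicates = singlicate compound testing | evaluation = % activation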
HGIII-sPLA2 inh: Blocks human group III sPLA2 activity. QFRET BODIPY PC-A2 liposome hydrolysis, fluorescence. actives 0.56% (n = 370,000). inhibition, % at 12.2 µM. AID 743126;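 active = inhibition above mean plus 3 SD of compounds lying within the high and low control bounds, cut at about 19% in these data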;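 also: 0% = median of test compound wells and 100% = no enzyme DMSO wells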
PLCb3 inh: inhibitors of human phospholipase C beta3; Q01970; Purified PLC-beta3, fluorogenic substrate, fluorescence; actives 0.18% (n = 370,000); inhibition, % at 12.2 µM; in the data active = inhibition above about 11%;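 also: 0% = median of compound wells on plate and 100% = full blocker control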
procasp3 activ: activators of human procaspase-3; actives 0.11% (n = 330,000); activation, % at 8.5 µM; recombinant procaspase-3 D3A, Ac-DEVD-pNA absorbance 405 nm; AID 463141;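 active = activation above the mean of all tested compounds plus 3 SD, cut at about 21% in these data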;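 also: 0% = DMSO alone and 100% = DMSO wells spiked with extra 5 µM PC-3 D3A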
Target sequence (P42574 whole entry D9A/D28A/D175A): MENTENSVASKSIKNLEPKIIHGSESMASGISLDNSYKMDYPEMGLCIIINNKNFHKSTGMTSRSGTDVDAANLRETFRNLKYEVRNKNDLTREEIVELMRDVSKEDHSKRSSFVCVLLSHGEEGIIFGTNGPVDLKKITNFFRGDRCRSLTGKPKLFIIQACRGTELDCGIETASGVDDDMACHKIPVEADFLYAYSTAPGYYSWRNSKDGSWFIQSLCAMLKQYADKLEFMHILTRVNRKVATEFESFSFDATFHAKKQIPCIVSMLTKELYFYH
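System: Procaspase-3 D3A mutant. Medium: Zinc-free 300 mM NaCl, 50 mM HEPES, 0.01% Triton X-100. Schedule: 1 h preincubation plus 2 h reaction at 25 °C. Measured by: 405 nm absorbance of p-nitroaniline, reads at 0 and 120 min. Read-out: percent activation relative to control range.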
proCasp7 act trip: counter-screen: procaspase-7 (human) activation in triplicate. shares compounds with procasp3 activ. recombinant procaspase-7, Ac-DEVD-pNA absorbance; asp23/198/206-to-Ala mutant, cannot self-cleave. activation, % at 8.5 µM. 210 tested, under 10 active;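 active = mean activation above a set limit taken from an earlier procaspase-7 screen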;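 also: 0% = DMSO wells and 100% = DMSO plus 5 µM procaspase-7 enzyme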
procasp3 conf: procaspase-3 (human) activation, confirmed. shares compounds with procasp3 activ. recombinant PC-3 D3A, Ac-DEVD-pNA absorbance 405 nm; 100% is higher-enzyme control. activation, % at 8.5 µM. actives 10% (n = 210). AID 488954;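 active = mean activation above a set limit carried over from the earlier primary screen, cut at about 22% in these data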
Starred values were filed as active, the others as inactive; i = inactive; x = no result given.

SMILES	PLCg1 inh	procasp7 counter	HGIII-sPLA2 inh	PLCb3 inh	procasp3 activ	others
CCN1C[C@@H]2[C@@H]3C(=O)N(Cc4ccccc4)C(=O)[C@@H]3[C@](C)(C1=O)N2C(=O)c1ccccc1	2	x	8	11*	x
COC(=O)[C@]12C[C@H](CC(=O)NCc3cccs3)C(=O)N(Cc3ccco3)C1=C[C@H](C(C)(C)C)O[C@@H]2C	0	x	-9	-2	x
COc1ccc(C(C(=O)NC2CCCCC2)N(C(=O)c2sc(C)nc2C)c2ccccc2C)cc1 (stereo unspecified)	9.9*	-8	-9	9	0
CC(=NNC(=S)Nc1ccccc1)c1ccccn1	6	x	21*	6	x
COC(=O)[C@]12C[C@H](CC(=O)N3CCC(c4ccccc4)CC3)C(=O)N(Cc3ccco3)C1=C[C@H](C1CCCC1)O[C@@H]2C	-4	x	-11	1	x
O=C(N/N=C1\CCSc2ccc(F)cc21)c1cccnc1	-6	9	7	-13	0
CCc1nc2c(OCC3CCCCC3)cccn2c1N(C)C(=O)c1ccccc1F	3	x	2	1	x
O=C(Nn1cnnc1)c1ccc([N+](=O)[O-])cc1Cl	3	0	21*	-4	-3
CC(C)NC(=O)C1(C)CCN1C(=O)c1ccc(F)c(Cl)c1 (stereo unspecified)	-1	x	-5	3	x
Cc1cc(C)c(C#N)c(SCc2nnc(-c3ccccc3)o2)n1	-160	23	-1	-389	125*	proCasp7 act trip=-15;procasp3 conf=-18
Cn1cc(-c2csc(C(C)(O)c3cccc(F)c3)n2)cn1 (stereo unspecified)	10*	x	12	-3	x
O=C(CN1C(=O)c2cccc3cccc1c23)NCc1ccc2c(c1)OCO2	i	2	7	i	29*	proCasp7 act trip=2;procasp3 conf=2
CC(=O)NCCc1nc2ccccc2n1Cc1ccc(C)cc1	1	2	0	2	29*	proCasp7 act trip=1;procasp3 conf=8
C/C(C/C(C)=C1/SC(=S)NC1=O)=C1\SC(=S)NC1=O	73*	x	-7	-3	x
COc1ccc(C=NNC(=S)NN=Cc2ccc(OC)c(OC)c2)cc1OC	-93	x	17	-125	x
CC(C)OCCCNC(=O)CN1C(=O)CSc2ccc(S(=O)(=O)N3CCOCC3)cc21	-4	x	4	2	x
CC(OC(=O)Cn1[nH]c(=O)c2ccccc2c1=O)C(=O)Nc1ccc(Cl)cn1 (stereo unspecified)	1	-1	8	-2	11
CC(=O)c1ccc(Nc2nc(C(C)N)cs2)cc1 (stereo unspecified)	-26	x	10	-39	x
CCOC(=O)C1(C)CCCN1C(=O)c1cccc(F)c1 (stereo unspecified)	1	x	4	4	x
CC(C)OC1(c2ccccc2)OC(=O)c2ccccc21 (stereo unspecified)	0	7	-1	3	-1
Cc1ccc(C(=O)NNC(=S)NC(=O)c2ccccc2)cc1	7	-22	35*	2	4
NS(=O)(=O)c1ccc(N2N=C(c3ccccc3)CC2c2ccc(F)cc2)cc1 (stereo unspecified)	i	86*	-18	i	64*
O=C(Nc1ccc(Cl)c(S(=O)(=O)N2CCOCC2)c1)c1cc2ccccc2oc1=O	0	0	5	2	5
O=C(N/N=C/c1cccs1)c1[nH]ncc1Br	12*	x	5	3	x
Cc1ccc(NC(=S)c2nc3ccccc3[nH]2)cc1	5	-8	14	6	2
SMILES	PLCg1 inh	procasp7 counter	HGIII-sPLA2 inh	PLCb3 inh	procasp3 activ	others
Cc1cc(C)c(C#N)c(SCc2nc3ccccc3[nH]2)n1	i	2	9	i	156*	proCasp7 act trip=-2;procasp3 conf=5
O=C(CNc1cccc([N+](=O)[O-])c1)N1CCN(S(=O)(=O)c2ccc(Cl)cc2)CC1	1	x	6	12*	x
CC(=O)c1cc(-c2ccccc2-c2ccccc2)c(=O)n2c1CCC2	-3	x	6	-4	x
COc1cc(OC)cc(C(=O)NCC(=O)NCCN2C(=O)S/C(=C\c3ccc4c(c3)OCO4)C2=O)c1	0	x	-5	-14	x
Cc1nc(SCC(=O)NC2CC2)c2c(C)c(C)sc2n1	-1	7	5	-9	30*
CN(C(=O)COC(=O)c1nc(Cl)c(Cl)c(Cl)c1Cl)C1CCS(=O)(=O)C1 (stereo unspecified)	-2	x	11	-4	x
c1coc(CSSCc2ccco2)c1	13*	-7	9	-18	0
COc1ccc(C=NNC(=S)Nc2ccc(F)cc2)cc1OC	0	x	23*	-2	x
CC1=NN(c2ccc(F)cc2)C(=O)C1C(c1cccc(O)c1)c1c(C)[nH]n(-c2ccc(F)cc2)c1=O (stereo unspecified)	18*	8	-1	12*	0
COc1ccc(OC)c(CN2C(=O)CSCC2(C)C(=O)NCc2ccccc2)c1 (stereo unspecified)	3	x	1	12*	x
Cc1nc2c(=O)[nH]c(=S)n(C)c2nc1C	6	-17	21*	4	-12
COc1ccc(OC)c(CCNC(=O)CCCc2nnc3n(C)c(=O)c4sccc4n23)c1	-1	3	6	-6	7
C/C(=N/NC(=O)c1cc2ccccc2cc1O)C1C(=O)c2ccccc2C1=O	6	-15	29*	-4	-7
CC(C)CC(c1nnnn1Cc1cccs1)N1CCN(c2nc3ccccc3s2)CC1 (stereo unspecified)	9.9*	-11	11	10	2
CC(O)(c1cccc(F)c1)c1nc(-c2ccccc2)cs1 (stereo unspecified)	0	x	-20	-1	x
N#Cc1ccc(CSc2nnc(-c3ccncc3)n2CCc2ccccc2)cc1	-3	-2	8	-3	-4
CCn1c(-c2ccccc2)c[nH]c1=S	0	-13	7	6	-10
O=C(COc1ccc(/C=N/NS(=O)(=O)c2ccccc2)cc1)NCc1ccccc1	5	-1	-7	2	-7
CC1(C)CC(=O)C=C(c2n[nH]nc2C2=CCCCC2)C1	-8	x	-11	-14	x
O=c1oc2cc(O)ccc2c2ccccc12	-399	-4	-6	-411	-3
CCc1nnc(NC(=O)CCC(=O)N2CCN(Cc3ccc(C)cc3C)CC2)s1	14*	9	-1	1	-2
OCCN1CCN(CCCN2c3ccccc3CCc3ccccc32)CC1	13*	x	0	6	x
